Measurements reported in ChEMBL document CHEMBL4765320, “Identification and optimization of piperine analogues as neuroprotective agents for the treatment of Parkinson's disease via the activation of Nrf2/keap1 pathway” (Eur J Med Chem, 2020).
Activity calls are given as the source filed them. The rule behind the calls is not given here.

Legend:
PC-12 [1] = experiment: Neuroprotective activity against H2O2-induced cytotoxicity in rat PC-12 cells assessed as cell viability at 100 uM pretreated for 24 hrs followed by H2O2 challenge and measured after 24 hrs by MTT assay (reference value: 52.81 +/- 6%); format: functional, cell-based; conditions: time 48.0 hrs
PC-12 [2] = experiment: Neuroprotective activity against H202-induced cell damage in rat PC-12 cells assessed as decrease in LDH content incubated at 12.5 to 25 uM for 24 hrs by Lactate dehydrogenase assay; format: functional, cell-based; conditions: dose 12.5-25 µM
In short: (§1)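 PC12 cells seeded 1 × 10⁴/well for 24 h, pretreated with compound at several concentrations (12.5–100 µM range), then challenged with H2O2; LDH released into medium quantified as membrane-damage marker. Mean ± SD, three independent experiments.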

PC-12 [3] = experiment: Inhibition of H202-induced apoptosis in rat PC-12 cells assessed as viable cells at 12.5 uM after 24 hrs by Annexin-V-FITC/PI-staining based flow cytometric analysis (reference value: 52.01%); format: functional; conditions: read-out: Activity
In short: (§2)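 PC12 cells seeded 2 × 10⁵/well for 24 h, pretreated 24 h with 12.5, 25, 50 or 100 µM compound, then given fresh medium containing 650 µM H2O2. Harvested cells washed in binding buffer, stained 5 min with Annexin V-FITC/PI, analysed by flow cytometry.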

PC-12 [4] = experiment: Inhibition of H202-induced apoptosis in rat PC-12 cells assessed as late apoptotic cells at 25 uM after 24 hrs by Annexin-V-FITC/PI-staining based flow cytometric analysis (reference value: 32.5%); format: functional; parameters: scale not given: the % may be the effect or the level left; in short: as §2
PC-12 [5] = experiment: Inhibition of H202-induced apoptosis in rat PC-12 cells assessed as necrotic cells at 50 uM after 24 hrs by Annexin-V-FITC/PI-staining based flow cytometric analysis (reference value: 0.33%); format: functional; parameters: scale not given: the % may be the effect or the level left; in short: as §2
PC-12 [6] = experiment: Inhibition of H202-induced apoptosis in rat PC-12 cells assessed as viable cells at 100 uM after 24 hrs by Annexin-V-FITC/PI-staining based flow cytometric analysis (reference value: 52.01%); format: functional; conditions: read-out: Activity; in short: as §2
[7] = biological target: T1, Nuclear factor erythroid 2-related factor 2 (Rattus norvegicus) (UniProt O54968); experiment: Induction of Nrf2 nuclear translocation in rat PC-12 cells assessed as Nrf2 accumulation in nucleus at 25 uM measured after 4 to 8 hrs by immunofluorescence analysis; format: cell-based; conditions: filed as activator, time 4-8 hrs
T1 sequence (whole entry): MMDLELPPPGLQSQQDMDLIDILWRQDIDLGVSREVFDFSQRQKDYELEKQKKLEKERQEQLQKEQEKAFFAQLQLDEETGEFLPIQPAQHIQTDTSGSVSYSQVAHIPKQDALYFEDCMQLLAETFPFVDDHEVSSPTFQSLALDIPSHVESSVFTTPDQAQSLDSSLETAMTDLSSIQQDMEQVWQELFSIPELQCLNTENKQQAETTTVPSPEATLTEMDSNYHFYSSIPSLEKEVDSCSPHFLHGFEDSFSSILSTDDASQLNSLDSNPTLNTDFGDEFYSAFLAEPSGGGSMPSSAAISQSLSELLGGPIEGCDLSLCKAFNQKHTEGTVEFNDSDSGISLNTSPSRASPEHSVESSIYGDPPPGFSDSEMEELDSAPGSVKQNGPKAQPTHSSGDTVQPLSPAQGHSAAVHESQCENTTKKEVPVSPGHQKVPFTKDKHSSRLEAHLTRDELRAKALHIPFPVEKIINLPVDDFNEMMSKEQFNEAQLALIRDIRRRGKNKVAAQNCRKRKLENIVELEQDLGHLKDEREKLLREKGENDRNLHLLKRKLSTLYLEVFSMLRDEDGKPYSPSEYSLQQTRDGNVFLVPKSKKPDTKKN
In short: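 PC12 cells exposed to 25 µM compound for 0, 4, 6 and 8 h; fixed in cold methanol (−20 °C, 20 min), anti-Nrf2 overnight, Dylight 594 secondary (1:500, 1 h), DAPI nuclear counterstain; imaged by fluorescence microscopy.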

PC-12 [8] = experiment: Upregulation of HO-1 expression in rat PC-12 cell incubated for 24 hrs by Western blot analysis; format: functional
In short: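 PC12 cells treated with compound for 24 h; lysates resolved by SDS-PAGE, transferred to PVDF and probed for HO-1 and NQO1; band intensities quantified densitometrically. Mean ± SD of three independent experiments.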

PC-12 [9] = experiment: Cytoprotection activity against H2O2-induced rat PC12-shNT cell assessed as cell viability at 12.5 to 100 uM pretreated for 24 hrs followed by H2O2 challenge and measured after 24 hrs by MTT assay; format: functional, cell-based; conditions: dose 12.5-100 µM, time 48.0 hrs
In short: (§3)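 PC12 lines made by lentiviral shRNA against rat Nrf2 (shNrf2-2) or scrambled control (shNT), selected with 0.5 mg/mL G418, knockdown confirmed by Western blot. Pretreated 24 h with 12.5, 25.0, 50.0 or 100 µM compound, then H2O2 for 24 h; viability by MTT; mean ± SD, three independent experiments.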

PC-12 [10] = experiment: Cytoprotection activity against H2O2-induced rat PC12-shNrf2-2 cell assessed as cell viability at 12.5 to 100 uM pretreated for 24 hrs followed by H2O2 challenge and measured after 24 hrs by MTT assay; format: functional, cell-based; conditions: dose 12.5-100 µM, time 48.0 hrs; in short: as §3
Mus musculus [11] = experiment: Neuroprotective activity in lesioned C57BL/6 mouse model of Parkinson's disease assessed as increase in time spent on rotarod at 100 mg/kg, po administered for 2 week before MPTP stimulation by rotarod test; format: functional; conditions: time 2 weeks
In short: (§4)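 Male 10-week-old C57BL/6 mice (20–23 g), n = 6/group. Prophylactic: oral compound (50 or 100 mg/kg in saline) 2 weeks, then MPTP-HCl 25 mg/kg i.p. in week 3. Therapeutic: MPTP-HCl 25 mg/kg i.p. 1 week, then oral 100 mg/kg 2 weeks. Saline vehicle. Pole/rotarod training last 3 days; TH immunohistochemistry on SNpc and striatum.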

Mus musculus [12] = experiment: Neuroprotective activity in lesioned C57BL/6 mouse model of Parkinson's disease assessed as assessed as reduction in climbing down time at 100 mg/kg, po administered for 2 week before MPTP stimulation by pole test; format: functional; conditions: C57BL/6, po, 336 h, time 2 weeks; in short: as §4
Mus musculus [13] = experiment: Neuroprotective activity in lesioned C57BL/6 mouse model of Parkinson's disease assessed as assessed as reduction in climbing down time at 100 mg/kg, po administered for 2 week after MPTP stimulation by pole test; format: functional; conditions: C57BL/6, po, 336 h, read-out: INH, time 2 weeks; in short: as §4
Mus musculus [14] = experiment: Neuroprotective activity against lesioned C57BL/6 mouse model of Parkinson's disease assessed as increase in number of TH positive cells at 50 to 100 mg/kg , po administered for 2 week before MPTP stimulation by Immuno histochemistry assays; format: functional; conditions: dose 50-100 mg/kg, time 2 weeks; in short: as §4
PC-12 [15] = experiment: Cytotoxicity against rat PC-12 cells assessed as increase LDH content in presence of H2O2 incubated at 50 to 100 uM for 24 hrs by Lactate dehydrogenase assay; format: cell-based; conditions: pc-12, 24 h, dose 50-100 µM; in short: as §1
PC-12 [16] = experiment: Inhibition of H2O2-induced mitochondrial membrane potential loss in rat PC-12 cells pretreated for 24 hrs followed by H2O2 challenge and measured after 24 hrs by JC-1 staining based fluorescence microplate reader assay; conditions: dose 12.5-50 µM, time 48.0 hrs

In the case of `COc1ccccc1/C=C/C=C/C(=O)N1CCCCC1`, the Activity (PC-12 [1]) is reported as “Active”, the Activity (PC-12 [2]) is reported as “Active” and the viability at 12.5 µM (PC-12 [3]) is reported as 61.4%. It also gave an Activity (PC-12 [4]) of 18.04%, an Activity (PC-12 [5]) of 0.26% and a viability at 100 µM (PC-12 [6]) of 58%. The Activity [7] was “Active”, the Activity (PC-12 [8]) was “Active” and the Activity (PC-12 [9]) was “Active”. The Activity (PC-12 [10]) was “inactive”, the Time (Mus musculus [11]) was 226.2 s and the inhibition in vivo at 100 mg/kg (Mus musculus [12]) was 34.5%. The inhibition in vivo at 100 mg/kg (Mus musculus [13]) was 20.6%, the Activity (Mus musculus [14]) was 30.7% and the Activity (PC-12 [15]) was “Toxic”. The inhibition (PC-12 [16]) was “Dose-dependent effect”.
